Active and inactive are the calls of the source. No rule for the calls is given here.
Columns and labels:
[1] = biological target: T1, L-lactate dehydrogenase A chain (Homo sapiens, UniProt P00338); experiment: Inhibition of recombinant human LDHA using sodium pyruvate as substrate preincubated for 5 mins followed by diaphorase/resazurin addition and measured after 20 mins by fluorescence based assay
[2] = biological target: T1, L-lactate dehydrogenase A chain; experiment: Inhibition of LDHA in human A673 cells assessed as decrease in lactate production incubated for 2 hrs by lactate oxidase-coupled fluorescence based assay; format: cell-based
A673 = experiment: Cytotoxicity against human A673 cells assessed as reduction in cell viability after 48 hrs by CellTiter-Glo assay; format: functional, cell-based; conditions: A673, 48 h
[3] = biological target: T1, L-lactate dehydrogenase A chain; experiment: Inhibition of LDHA in human MIA PaCa-2 cells assessed as decrease in lactate production incubated for 2 hrs by lactate oxidase-coupled fluorescence based assay; format: cell-based
MIA PaCa-2 = experiment: Cytotoxicity against human MIA PaCa-2 cells assessed as reduction in cell viability after 48 hrs by CellTiter-Glo assay; format: functional, cell-based; conditions: MIA PaCa-2, 48 h
[4] = biological target: T1, L-lactate dehydrogenase A chain; experiment: Inhibition of GS[HiBiT]GS-tagged LDHA (unknown origin) expressed in HEK-293T cells measured after 1 hr by […]; format: cell-based
Outline: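 HEK293T cells were transiently transfected for 24 h with CMV-driven LDHA carrying a C-terminal GS[HiBiT]GS tag, then reseeded at 2500 cells/well in DPBS with Ca/Mg and 1 g/L glucose. […] Cells were lysed with NP40, and 11S (100 nM final) plus furimazine was added.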

[5] = biological target: L-lactate dehydrogenase B chain (Homo sapiens) (UniProt P07195); experiment: Inhibition of recombinant human LDHB using sodium pyruvate as substrate preincubated for 5 mins followed by diaphorase/resazurin addition and measured after 20 mins by fluorescence based assay
Sus scrofa = organism: Sus scrofa; experiment: Inhibition of porcine heart MDH using malic acid as substrate preincubated for 10 mins followed by substrate addition and measured after 5 mins by resazurin based fluorescence based assay; conditions: time 15.0 min

Chain of L-lactate dehydrogenase B chain (Homo sapiens) (P07195 2-334 limits assumed): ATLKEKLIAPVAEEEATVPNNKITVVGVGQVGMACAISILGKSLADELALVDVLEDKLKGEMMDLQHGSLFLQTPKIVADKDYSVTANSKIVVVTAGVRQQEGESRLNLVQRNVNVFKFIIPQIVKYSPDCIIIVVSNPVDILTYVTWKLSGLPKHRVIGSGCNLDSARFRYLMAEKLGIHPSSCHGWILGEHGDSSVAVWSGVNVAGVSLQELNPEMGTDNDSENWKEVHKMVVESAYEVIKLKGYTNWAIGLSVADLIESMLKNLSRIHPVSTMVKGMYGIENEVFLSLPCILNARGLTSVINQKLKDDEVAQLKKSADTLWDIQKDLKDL

IC50 [1] [nM]	IC50 [2] [nM]	IC50 [3] [nM]	IC50 [4] [nM]	inhibition [5]	inhibition (Sus scrofa)	SMILES	IC50 (A673) [nM]	IC50 (MIA PaCa-2) [nM]	IC50 ([2]; a673) [nM]
24	434	334	17800	Active	inactive	Cc1ncc(C#Cc2cccc(-c3nn(-c4nc(C(=O)O)cs4)c(CCC4CC4)c3Cc3ccc(S(N)(=O)=O)c(F)c3)c2)s1	218	218	–
636	572	379	299	Active	inactive	NS(=O)(=O)c1ccc(Cc2c(-c3cccc(C#Cc4ccc(C5CCC5)s4)c3)nn(-c3nc(C(=O)O)cs3)c2CCC2CC2)cc1F	571	–	–
235	161	218	299	Active	inactive	Cc1cc(C#Cc2cccc(-c3nn(-c4nc(C(=O)O)cs4)c(CC4CC4)c3Cc3ccc(S(N)(=O)=O)c(F)c3)c2)c(C)s1	716	810	–
47	298	281	89	Active	inactive	NS(=O)(=O)c1ccc(Cc2c(-c3cccc(C#CC4CCCC4)c3)nn(-c3nc(C(=O)O)cs3)c2CC2CC2)cc1F	419	377	–
101	390	417	119	Active	inactive	Cc1ccsc1C#Cc1cccc(-c2nn(-c3nc(C(=O)O)cs3)c(CC3CC3)c2Cc2ccc(S(N)(=O)=O)c(F)c2)c1	–	452	–
434	485	337	113	Active	inactive	NS(=O)(=O)c1ccc(Cc2c(-c3cccc(C#Cc4ccc(C(F)(F)F)s4)c3)nn(-c3nc(C(=O)O)cs3)c2CC2CC2)cc1F	833	803	–
24	300	253	90	Active	inactive	Cc1nc(C#Cc2cccc(-c3nn(-c4nc(C(=O)O)cs4)c(CCC4CC4)c3Cc3ccc(S(N)(=O)=O)c(F)c3)c2)cs1	219	219	–
169	333	491	270	Active	inactive	NS(=O)(=O)c1ccc(Cc2c(-c3cccc(C#Cc4ccc(C5CCC5)s4)c3)nn(-c3nc(C(=O)O)cs3)c2CC2CC2)cc1F	–	905	–
306	434	387	189	Active	inactive	NS(=O)(=O)c1ccc(Cc2c(-c3cccc(C#Cc4ccc(C5CC5)s4)c3)nn(-c3nc(C(=O)O)cs3)c2CCC2CC2)cc1F	–	265	–

Continued, compound first:

SMILES	IC50 [1] [nM]	IC50 [2] [nM]	IC50 [3] [nM]	IC50 [4] [nM]	inhibition [5]	inhibition (Sus scrofa)	IC50 (A673) [nM]	IC50 (MIA PaCa-2) [nM]	IC50 ([2]; a673) [nM]
NS(=O)(=O)c1ccc(Cc2c(-c3ccc(F)c(C#CCCO)c3)nn(-c3nc(C(=O)O)cs3)c2CC2CC2)cc1F	3	2480	1660	577	Active	inactive	1800	1330	–
NS(=O)(=O)c1ccc(Cc2c(-c3cccc(-c4ccccc4)c3)nn(-c3nc(C(=O)O)cs3)c2CCC2CC2)cc1	36	509	804	727	Active	inactive	1960	6200	–
NS(=O)(=O)c1ccc(Cc2c(-c3ccc(F)c(-c4ccccc4)c3)nn(-c3nc(C(=O)O)cs3)c2CC2CC2)cc1F	23	465	585	141	Active	inactive	1340	3420	–
NS(=O)(=O)c1ccc(Cc2c(-c3cccc(-c4ccccc4)c3)nn(-c3nc(C(=O)O)cs3)c2C2(C(F)(F)F)CC2)cc1	4100	20200	12800	303	Active	inactive	> 30000	> 30000	–
NS(=O)(=O)c1ccc(Cc2c(-c3ccc(F)c(C#CCN4CCCC4)c3)nn(-c3nc(C(=O)O)cs3)c2CC2CC2)cc1F	8	1090	1010	267	Active	inactive	–	–	–
NS(=O)(=O)c1ccc(Cc2c(-c3cccc(-c4ccccc4)c3)nn(-c3nc(C(=O)O)cs3)c2C2CC2(F)F)cc1 (stereo not given)	36	1860	4760	2530	Active	inactive	24400	17700	–
CC(F)C#Cc1cc(-c2nn(-c3nc(C(=O)O)cs3)c(CC3CC3)c2Cc2ccc(S(N)(=O)=O)c(F)c2)ccc1F (stereo not given)	14	800	822	127	Active	inactive	1130	1020	–
CC(C)C#Cc1cc(-c2nn(-c3nc(C(=O)O)cs3)c(CC3CC3)c2Cc2ccc(S(N)(=O)=O)c(F)c2)ccc1F	21	284	487	2050	Active	inactive	1010	756	–
N#CC#Cc1cc(-c2nn(-c3nc(C(=O)O)cs3)c(CC3CC3)c2Cc2ccc(S(N)(=O)=O)c(F)c2)ccc1F	15	4010	4400	474	Active	inactive	> 30000	> 30000	–
CC(C)(C)C#Cc1cc(-c2nn(-c3nc(C(=O)O)cs3)c(CC3CC3)c2Cc2ccc(S(N)(=O)=O)c(F)c2)ccc1F	16	141	137	75	Active	inactive	935	845	–
NS(=O)(=O)c1ccc(Cc2c(-c3ccc(F)c(C#CC(F)(F)F)c3)nn(-c3nc(C(=O)O)cs3)c2CC2CC2)cc1F	450	> 30000	> 30000	14000	Active	inactive	> 30000	> 30000	–
Cc1cnc(C#Cc2cccc(-c3nn(-c4nc(C(=O)O)cs4)c(CC4CC4)c3Cc3ccc(S(N)(=O)=O)c(F)c3)c2)o1	12	525	450	119	Active	inactive	–	671	–
CC(C)(C)c1ccc(C#Cc2cc(-c3nn(-c4nc(C(=O)O)cs4)c(CC4CC4)c3Cc3ccc(S(N)(=O)=O)c(F)c3)ccc2F)s1	713	529	507	10600	Active	inactive	–	665	–
NS(=O)(=O)c1ccc(Cc2c(-c3ccc(F)c(C#CCN4CCOCC4)c3)nn(-c3nc(C(=O)O)cs3)c2CC2CC2)cc1F	107	15300	18900	5050	Active	inactive	5830	–	–
NS(=O)(=O)c1ccc(Cc2c(-c3cccc(-c4ccccc4)c3)nn(-c3nc(C(=O)O)cs3)c2CC2CC2)c(F)c1	229	4460	6460	–	Active	inactive	11500	5750	–
Cn1cncc1C#Cc1cc(-c2nn(-c3nc(C(=O)O)cs3)c(CC3CC3)c2Cc2ccc(S(N)(=O)=O)c(F)c2)ccc1F	8	1600	1070	299	Active	inactive	–	1390	–
NS(=O)(=O)c1ccc(Cc2c(-c3ccc(F)c(C#CC4CCOC4)c3)nn(-c3nc(C(=O)O)cs3)c2CC2CC2)cc1F (stereo not given)	7	–	831	89	Active	inactive	973	–	1270
CC#Cc1cccc(-c2nn(-c3nc(C(=O)O)cs3)c(CC3CC3)c2Cc2ccc(S(N)(=O)=O)c(F)c2)c1	9	713	525	150	Active	inactive	–	619	–
NS(=O)(=O)c1ccc(Cc2c(-c3ccc(F)c(C#CC4CCNCC4)c3)nn(-c3nc(C(=O)O)cs3)c2CC2CC2)cc1F	15	12200	8910	2580	Active	inactive	–	17300	–
